The record followed here is ChEMBL document CHEMBL4706575, “Nonpeptidic quinazolinone derivatives as dual nucleotide-binding oligomerization domain-like receptor 1/2 antagonists for adjuvant cancer chemotherapy” (Eur J Med Chem, 2020).

Active and inactive are the calls of the source. No cut-off for these calls is given here.

Data set [1] deals with T1, Nucleotide-binding oligomerization domain-containing protein 2 (Homo sapiens, UniProt Q9HC29). Kind of data set: Antagonist activity at NOD2 in human THP-1 cells assessed as inhibition of MDP-induced increase in p65 phosphorylation preincubated for 1 hr followed by MDP addition and measured after 30 mins by Western blot analysis. Format: cell-based. Conditions: filed as antagonist, dose 1-10 µM, time 1.5 hrs. The gist of the method: (§1)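 Serum-starved THP-1 cells pretreated with compound (1.0 or 10 µM) or without for 1 h. Then C12-iE-DAP 500 ng/mL (NOD1) or MDP (NOD2) for 30 min. Lysed in cold whole-cell buffer. Western blot for IκBα and for total and phospho RIP2, IKKα/β, p65, JNK, p38 and ERK1/2. β-actin as loading control.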
T1 sequence (Q9HC29 whole entry, the tested form may be a part): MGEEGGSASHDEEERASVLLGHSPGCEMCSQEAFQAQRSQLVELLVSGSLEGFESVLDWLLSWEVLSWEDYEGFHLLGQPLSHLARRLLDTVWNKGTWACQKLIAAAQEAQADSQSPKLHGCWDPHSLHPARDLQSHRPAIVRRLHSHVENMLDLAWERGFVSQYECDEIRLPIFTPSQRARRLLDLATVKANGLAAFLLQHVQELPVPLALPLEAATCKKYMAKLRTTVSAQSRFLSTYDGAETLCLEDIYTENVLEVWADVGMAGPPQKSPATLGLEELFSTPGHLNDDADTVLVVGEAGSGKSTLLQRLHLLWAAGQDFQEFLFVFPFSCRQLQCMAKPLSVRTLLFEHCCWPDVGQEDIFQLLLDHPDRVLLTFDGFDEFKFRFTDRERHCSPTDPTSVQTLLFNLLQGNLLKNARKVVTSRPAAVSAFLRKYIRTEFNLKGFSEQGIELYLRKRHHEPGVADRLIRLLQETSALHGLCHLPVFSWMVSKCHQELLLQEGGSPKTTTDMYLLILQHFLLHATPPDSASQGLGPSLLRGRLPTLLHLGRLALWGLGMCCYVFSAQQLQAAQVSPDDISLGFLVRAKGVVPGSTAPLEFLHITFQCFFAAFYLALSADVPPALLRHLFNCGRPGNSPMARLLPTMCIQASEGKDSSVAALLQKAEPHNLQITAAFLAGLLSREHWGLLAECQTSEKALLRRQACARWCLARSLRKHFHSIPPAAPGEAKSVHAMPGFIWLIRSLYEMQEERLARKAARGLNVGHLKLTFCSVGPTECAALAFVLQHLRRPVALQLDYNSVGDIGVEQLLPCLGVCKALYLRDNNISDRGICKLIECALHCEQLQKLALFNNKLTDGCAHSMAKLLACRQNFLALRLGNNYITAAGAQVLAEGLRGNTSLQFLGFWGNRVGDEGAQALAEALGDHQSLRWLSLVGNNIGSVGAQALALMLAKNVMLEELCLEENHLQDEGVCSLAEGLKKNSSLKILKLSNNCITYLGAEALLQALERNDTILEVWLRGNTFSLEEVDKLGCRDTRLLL
(A western blot detects proteins with antibodies after separation by electrophoresis.)

Data set [2] concerns the target T2, Nucleotide-binding oligomerization domain-containing protein 1 (Homo sapiens) (UniProt Q9Y239).
T2 sequence (whole entry): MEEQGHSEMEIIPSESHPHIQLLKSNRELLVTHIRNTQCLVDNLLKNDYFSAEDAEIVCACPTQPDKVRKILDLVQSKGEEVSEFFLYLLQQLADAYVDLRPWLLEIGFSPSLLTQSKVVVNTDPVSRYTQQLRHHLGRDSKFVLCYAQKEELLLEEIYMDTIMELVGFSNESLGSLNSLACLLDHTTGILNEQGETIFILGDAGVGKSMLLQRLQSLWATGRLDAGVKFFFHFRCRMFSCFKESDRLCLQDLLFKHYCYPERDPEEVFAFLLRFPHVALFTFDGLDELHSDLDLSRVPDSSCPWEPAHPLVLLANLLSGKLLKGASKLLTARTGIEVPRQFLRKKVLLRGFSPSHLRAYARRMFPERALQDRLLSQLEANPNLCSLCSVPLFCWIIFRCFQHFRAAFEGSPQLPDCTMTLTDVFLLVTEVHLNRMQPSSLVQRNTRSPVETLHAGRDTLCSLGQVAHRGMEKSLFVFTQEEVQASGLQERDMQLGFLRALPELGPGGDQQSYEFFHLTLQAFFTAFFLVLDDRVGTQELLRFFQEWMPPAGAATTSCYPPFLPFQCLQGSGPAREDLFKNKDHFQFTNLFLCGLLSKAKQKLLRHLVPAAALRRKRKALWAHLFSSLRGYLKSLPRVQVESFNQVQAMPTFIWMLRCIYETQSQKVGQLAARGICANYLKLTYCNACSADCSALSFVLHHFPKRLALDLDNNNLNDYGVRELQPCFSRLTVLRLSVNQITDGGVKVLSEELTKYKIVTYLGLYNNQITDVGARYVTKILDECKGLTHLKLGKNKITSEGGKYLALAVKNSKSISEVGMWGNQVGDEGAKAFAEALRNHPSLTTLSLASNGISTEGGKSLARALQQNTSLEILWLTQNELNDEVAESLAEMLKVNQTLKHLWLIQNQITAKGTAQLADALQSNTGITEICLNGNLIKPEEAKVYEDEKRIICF
Kind of data set: Antagonist activity at NOD1 in human THP-1 cells assessed as inhibition of C12-iE-DAP-induced IL6 mRNA expression preincubated for 1 hr followed by C12-iE-DAP addition and measured after 90 mins by qRT-PCR analysis. Type of data set: cell-based. Conditions: filed as antagonist, dose 1-10 µM, time 150.0 min. The gist of the method: (§2)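 THP-1 cells in RPMI-1640 with 10% FBS, treated with compound (1.0 or 10 µM) or vehicle for 1 h. Then stimulated 90 min with C12-iE-DAP 500 ng/mL (NOD1) or MDP (NOD2). IL-6, TNF-α and IL-8 mRNA measured by qRT-PCR. Mean ± SD, n = 6, two-tailed t-test.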
On the technique in general: Real-time PCR tracks product formation cycle by cycle.

The target in data set [3] is T1, Nucleotide-binding oligomerization domain-containing protein 2. Kind of data set: Antagonist activity at NOD2 in human THP-1 cells assessed as inhibition of MDP-induced TNFalpha mRNA expression preincubated for 1 hr followed by MDP addition and measured after 90 mins by qRT-PCR analysis. Format: cell-based. Particulars: filed as antagonist, dose 1-10 µM, time 150.0 min. The gist of the method:
as §2

The nature of data set [4]: Half life in mouse liver microsomes at 1.25 uM preincubated for 5 mins followed by NADPH generating system addition and measured for 120 mins by LC-MS/MS analysis. Format: ADME, Microsome. The gist of the method:
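Mouse liver microsomes (1.25 mg/mL protein) in 100 mM phosphate pH 7.4 with 1.25 µM compound, preincubated 5 min at 37 °C. Reaction started with NADPH-generating system (1 mM NADP, 10 mM MgCl2, 10 mM G6P, 0.5 U/mL G6PDH). Sampled at 0–120 min, quenched with MeOH/ACN 1:1, analysed by LC-MS/MS.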
(In general: Liver microsomes are vesicles of endoplasmic reticulum, rich in cytochrome P450 enzymes.)

Data set [5] relates to B16-F10. Kind of data set: Potentiation of paclitaxel-induced antitumor activity against mouse B16-F10 cells implanted in C57BL/6 mouse assessed as tumor growth inhibition at 50 mg/kg, iv administered every other day for 15 days measured 24 hrs post last dose (reference value: 64.07%). Format: functional. Particulars: 384 h, time 16 day, read-out: TGI.
In data set [6] the target is T2, Nucleotide-binding oligomerization domain-containing protein 1 (Homo sapiens). Briefly: Antagonist activity at NOD1 in human THP-1 cells assessed as inhibition of C12-iE-DAP-induced increase in p65 phosphorylation at 1 to 10 uM preincubated for 1 hr followed by C12-iE-DAP addition and measured after 30 mins by Western blot analysis. Format: cell-based. Particulars: filed as antagonist, dose 1-10 µM, time 1.5 hrs. In outline: as §1

Data set [7] shares this target. Kind of data set: Antagonist activity at NOD1 in human THP-1 cells assessed as inhibition of C12-iE-DAP-induced increase in JNK phosphorylation at 1 to 10 uM preincubated for 1 hr followed by C12-iE-DAP addition and measured after 30 mins by Western blot analysis. Particulars: filed as antagonist, dose 1-10 µM, time 1.5 hrs. Format: cell-based. The gist of the method:
as §1

Data set [8] has as its target T1, Nucleotide-binding oligomerization domain-containing protein 2. Kind of data set: Antagonist activity at NOD2 in human THP-1 cells assessed as inhibition of MDP-induced IkappaBalpha degradation preincubated for 1 hr followed by MDP addition and measured after 30 mins by Western blot analysis. Type of data set: cell-based. Conditions: filed as antagonist, dose 1-10 µM, time 1.5 hrs. The gist of the method:
as §1

For data set [9] the target is unchanged. Briefly: Antagonist activity at NOD2 in HEK-Blue hNOD2 cells assessed as inhibition of MDP-induced NFkappaB activation-mediated SEAP release preincubated for 3 hrs followed by MDP addition and measured after 20 hrs by spectrophotometric method. Type of data set: cell-based. The gist of the method: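 HEK-Blue hNOD2 cells preincubated 3 h with a range of concentrations, then MDP 100 ng/mL for 20 h. SEAP quantified. SRB assay run to exclude cytotoxicity. IC50 by nonlinear semi-logarithmic fit, mean ± SD, n = 3.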

As for `O=C(NCCCOc1ccc(C(F)(F)F)cc1)c1cc2ncn(CC(=O)N3CCCC(F)(F)C3)c(=O)c2cc1-c1cccc(Cl)c1`, the inhibition result in [1] was “Dose-dependent effect”; in data set [2] it was “Dose-dependent effect”; in data set [3], “Dose-dependent effect”; in data set [8], “Dose-dependent effect”; in data set [9] (filed as antagonist, time 23.0 hrs), “Dose-dependent effect”. Further, the half-life (in general, how long it takes for the measured level to halve) at 1.25 µM in data set [4] was determined as 1.13 h. Further, the inhibition in vivo at 50 mg/kg in [5] turned out to be 85.5%. Further, the inhibition entry in data set [6] and in data set [7] was “Active” in each case. Also, the IC50 (usually the midpoint of a concentration-inhibition curve) in data set [9] came to 770 nM.
